Source: PubChem
MC4R antagonist = antagonists of human melanocortin 4 receptor (MC4R); P32245; MC4R-expressing cells, MTII-stimulated cAMP, LANCE TR-FRET; inhibition, % at 6.5 µM; 360,000 compounds, 0.48% hits;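 active means inhibition above its plate's cutoff, the mean of tested wells on that plate plus 3 SD, cut at about 29% in these data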;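 further: 0% = Melanotan II alone and 100% = Melanotan II plus saturating MCL0020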
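Assay system: human MC4R-expressing U2OS cells; reagent: Melanotan II stimulation of cells; dosing: 6.5 µM single dose; timing: compound 30 min, challenge 1 h, detection 1 h; signal: TR-FRET cAMP assay; replicates: one well per compound, no replicates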
m5-HT2A agonist = mouse HTR2A agonism via beta-arrestin recruitment; P35363; CHO-K1 mHTR2A beta-arrestin complementation, luminescence; percent of 30 µM serotonin response; activation, % at 7.6 µM; 360,000 compounds, 0.66% hits; AID 624169;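 active means activation above a run cutoff, the mean activation of all tested compounds plus 3 SD, cut at about 14% in these data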;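 further: 0% = plate median of compound wells and 100% = 30 µM serotonin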
Target sequence (P35363 whole entry, looked up): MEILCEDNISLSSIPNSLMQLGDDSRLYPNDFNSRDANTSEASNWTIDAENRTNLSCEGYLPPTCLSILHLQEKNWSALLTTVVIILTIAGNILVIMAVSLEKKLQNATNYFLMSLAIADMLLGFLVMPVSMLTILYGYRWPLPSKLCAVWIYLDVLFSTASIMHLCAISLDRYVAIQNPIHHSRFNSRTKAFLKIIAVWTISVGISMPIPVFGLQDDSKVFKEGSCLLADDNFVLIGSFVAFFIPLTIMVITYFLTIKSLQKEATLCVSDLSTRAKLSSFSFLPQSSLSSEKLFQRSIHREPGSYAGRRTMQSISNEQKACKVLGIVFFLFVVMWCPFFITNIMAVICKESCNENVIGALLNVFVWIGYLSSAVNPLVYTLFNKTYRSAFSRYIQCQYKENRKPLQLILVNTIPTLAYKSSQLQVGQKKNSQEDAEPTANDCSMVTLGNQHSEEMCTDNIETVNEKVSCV
AHR activator = activators of human aryl hydrocarbon receptor. P35869. AHR-responsive luciferase reporter cells, luminescence. activation, % at 5 µM. 320,000 compounds, 2.5% hits. AID 2796; in the data active means activation above about 47%;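 further: 0% = vehicle wells and 100% = reference agonist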
GAA850 FXN act = increases GAA850 frataxin promoter reporter activity; 360,000 compounds, 0.56% hits; HEK293 lucGAA850 FXN promoter luciferase reporter, 24 h; percent of 10 µM SAHA response; activation, % at 6 µM; AID 540364;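 active means activation above the average of all compounds screened plus 3 SD, cutoff fixed separately per campaign, cut at about 7.5% in these data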;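 further: 0% = DMSO wells and 100% = 10 µM SAHA wells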
MC4R ag barr = agonists of human melanocortin 4 receptor (MC4R) beta-arrestin; P32245; U2OS MC4R beta-arrestin complementation, luminescence; percent of melanotan II response, DMSO zero; activation, % at 8.9 µM; 360,000 compounds, 0.98% hits;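 active means activation above a per-plate cutoff, the mean activation of sample wells on that plate plus 3 SD, cut at about 8% in these data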
MOR ag counter = OPRM1 agonism in mouse HTR2A counterscreen; shares compounds with m5-HT2A agonist; U2OS OPRM1 beta-arrestin PathHunter, luminescence; DMSO 0%, DAMGO 9.3 µM 100%; activation, % at 9.3 µM; 2,300 compounds, 5.3% hits; AID 624380;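 active means mean activation above the mean of DMSO-only wells plus 3 SD, cut at about 0.5% in these data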
m5-HT2A ag conf = mouse HTR2A agonism confirmed. AID 624381. shares compounds with m5-HT2A agonist. CHO-K1 PathHunter beta-arrestin recruitment, luminescence; DMSO 0%, 30 µM serotonin 100%. 2,300 compounds, 19% hits. activation, % at 7.6 µM;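 active means mean activation across triplicates above the hit threshold derived in the original primary screen, cut at about 15% in these data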
* = called active by the depositor; x = no result shown. The list is not random: actives were taken first. Their share in the collection is about 4.7%.

SMILES	MC4R antagonist	m5-HT2A agonist	AHR activator	GAA850 FXN act	MC4R ag barr	MOR ag counter	m5-HT2A ag conf
O=C(Nc1nccs1)c1cccnc1	3	6	1	1	-2	x	x
CC(C)(C)C(=O)N1CCN(c2ccc(NC(=O)c3ccc([N+](=O)[O-])o3)cc2)CC1	-21	-6	-7	5	-2	x	x
Cc1cccc(C(=Cc2ccc([N+](=O)[O-])cc2)C(=O)O)c1	-2	2	x	4	-2	x	x
C=CCNC(=O)O/N=C/c1csc([N+](=O)[O-])c1	11	17*	-2	1	-1	0	-2
Cc1c2c(nc3c(C(=O)NC4CC4)cnn13)CCCC2	3	-1	3	4	0	x	x
Cc1cccc(CCNC(=O)C2CCCN(S(=O)(=O)c3cnc[nH]3)C2)c1 (stereo not drawn)	10	15*	2	2	0	-1	-5
O=C(CCc1ccncc1)NC1CCCc2c1cnn2-c1ccc(F)cc1F (stereo not drawn)	-2	16*	4	0	-3	0	-1
COCCN(C(=O)COC(=O)C1CCCCC1)c1c(N)n(Cc2ccccc2)c(=O)[nH]c1=O	6	16*	x	1	-1	-1	-4
Cc1cc(C)c2cc(CN(CCN3CCCC3)C(=O)Nc3ccc(F)cc3)c(=O)[nH]c2c1	0	20*	0	-1	-1	0	-1
COc1ccc(CN2CCN(CC(O)Cn3c4ccccc4c4ccccc43)CC2)cc1 (stereo not drawn)	12	19*	11	-2	9.5*	1.1*	8
O=C(O)C1CCCCC1C(=O)NCCc1cccc(Cl)c1 (stereo not drawn)	4	35*	-1	1	0	0	-1
CCCCN(C)C(=O)c1sc(=O)n(Cc2cc(Cl)ccc2OC)c1C	11	17*	x	0	0	-1	-6
Cc1cccc(N=C2NC(=O)/C(=C\c3cccs3)S2)c1	9	-10	32	4	-3	x	x
CN(C)CCCN(C(=O)c1ccc(S(=O)(=O)N2CCCCCC2)cc1)c1nc2c(F)cc(F)cc2s1	5	-4	2	-1	1	x	x
O=C(NC(=S)Nn1cnc2c(cnn2-c2ccccc2)c1=O)c1ccc(Cl)cc1	5	42*	1	1	-4	0	0
Cc1nc(C)c(C(=O)OCC(=O)Nc2ccc(C)c(C)c2)s1	4	-1	x	0	0	x	x
COc1cc(/C=N/NC(=O)c2ccccn2)cc2c1OCO2	-4	-3	36	4	1	x	x
CCc1cc2cc(C(=O)Nc3ccc(C)cc3)sc2s1	1	-5	-2	2	6	x	x
O=C(CN1CCN(c2cccc(Cl)n2)CC1)N1CC(O)CO1 (stereo not drawn)	11	27*	1	1	-1	0	-4
CCCCNC(=O)C(=O)Nc1cc2c3c(c1)CCC(=O)N3CCC2	-4	15*	8	1	-1	-1	-4
Cn1cc(Cc2ccc(C(=O)N3CCOCC3)cn2)c2ccccc21	13	1	x	-4	0	x	x
Cc1ccc(-n2nc3c(=O)n(C(C)C(=O)NCc4ccc(Cl)cc4)nc(C)c3c2C)cc1 (stereo not drawn)	7	4	0	-4	0	x	x
CCOC(=O)[C@]12CCCC=C1N(Cc1cccc3ccccc13)C(=O)[C@H](CC(=O)NCCCCc1ccccc1)C2	x	4	x	x	x	x	x
CCCCCOC(=O)C1=C(C)Nc2nnnn2C1c1ccccc1Cl (stereo not drawn)	0	19*	1	-1	7	0.5*	2
O=C(NN=Cc1ccc2c(c1)OCO2)NN=Cc1ccc2c(c1)OCO2	1	4	x	3	0	x	x
